Data as given in ChEMBL document CHEMBL2311276, “Synthesis of amidine and bis amidine derivatives and their evaluation for anti-inflammatory and anticancer activity” (Eur J Med Chem, 2013).

Columns and labels:
[1] = tested on: NCI-H522; assay: Cytotoxicity against human NCI-H522 cells assessed as growth inhibition at 1 x 10 '-5 M after 24 hrs by MTT assay; type: functional; settings: NCI-H522, 24 h, read-out: GI
In short: (§1)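 MTT screen at a single concentration of 1 × 10⁻⁵ M, 24 h exposure. Seeding was 5 × 10³ cells/well in RPMI-1640 with 2 mM glutamine. Vehicle was 0.1% final DMSO. MTT was added for 4 h at 37 °C, formazan dissolved in DMSO/glycine buffer (pH 10.5), and A570 read. Percent growth inhibition was calculated against vehicle-treated cells; triplicate, mean of three independent experiments.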

[2] = tested on: PA-1; assay: Cytotoxicity against human PA1 cells assessed as growth inhibition at 1 x 10 '-5 M after 24 hrs by MTT assay; type: functional; settings: PA-1, 24 h, read-out: GI; in short: as §1
[3] = tested on: Rattus norvegicus; assay: Antiinflammatory activity in Charles Foster albino rat assessed as inhibition of carrageenan-induced paw edema at 50 mg/kg, po administered 30 mins before carrageenan challenge measured after 1 to 3 hrs by plethysmometer analysis; type: functional
In short: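 Rats of both sexes (120–160 g; pregnant females excluded), five per group, were dosed orally at 50 mg/kg. After 30 min, 0.20 mL of freshly prepared 1% carrageenan in 0.9% NaCl was injected into the plantar aponeurosis of the hind paw. Paw volume was read by water plethysmometer before and 1–3 h later. Percent inhibition was taken against a carrageenan-only control group of five rats.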

[4] = tested on: HCT-15; assay: Cytotoxicity against human HCT15 cells assessed as growth inhibition at 1 x 10 '-5 M after 24 hrs by MTT assay; type: functional; settings: HCT-15, 24 h, read-out: GI; in short: as §1
[5] = tested on: T47D; assay: Cytotoxicity against human T47D cells assessed as growth inhibition at 1 x 10 '-5 M after 24 hrs by MTT assay; type: functional; settings: read-out: GI; in short: as §1
[6] = tested on: HepG2; assay: Cytotoxicity against human HepG2 cells assessed as growth inhibition at 1 x 10 '-5 M after 24 hrs by MTT assay; type: functional; settings: HepG2, 24 h, read-out: GI; in short: as §1
[7] = tested on: COS-1; assay: Cytotoxicity against african green monkey COS1 cells after 24 hrs by MTT assay; type: cell-based; settings: Chlorocebus aethiops, COS-1, 24 h
[8] = tested on: HCT-15; assay: Cytotoxicity against human HCT15 cells after 24 hrs by MTT assay; type: functional, cell-based; settings: HCT-15, 24 h
In short: (§2)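 Cell lines came from NCCS Pune and were grown in RPMI-1640 with 2 mM glutamine, pH 7.4. Cells were seeded at 5 × 10³ per well and exposed to serial dilutions in DMSO for 24 h, with 0.1% final DMSO as vehicle control. MTT (5 mg/ml) was added for 4 h at 37 °C. Formazan was dissolved in DMSO plus Sorensen glycine buffer (pH 10.5) and read at 570 nm. IC50 came from % inhibition versus vehicle; triplicate, mean ± SD of three experiments.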

[9] = tested on: NCI-H522; assay: Cytotoxicity against human NCI-H522 cells after 24 hrs by MTT assay; type: functional, cell-based; settings: NCI-H522, 24 h; in short: as §2
[10] = tested on: PA-1; assay: Cytotoxicity against human PA1 cells after 24 hrs by MTT assay; type: functional, cell-based; settings: PA-1, 24 h; in short: as §2
[11] = tested on: T47D; assay: Cytotoxicity against human T47D cells after 24 hrs by MTT assay; type: functional, cell-based; in short: as §2
[12] = tested on: HepG2; assay: Cytotoxicity against human HepG2 cells after 24 hrs by MTT assay; type: functional, cell-based; settings: HepG2, 24 h; in short: as §2

Row | Structure (SMILES) | inhibition of growth at 10 µM [1] [%] | inhibition of growth at 10 µM [2] [%] | inhibition in vivo at 50 mg/kg [3] [%] | inhibition of growth at 10 µM [4] [%] | inhibition of growth at 10 µM [5] [%] | inhibition of growth at 10 µM [6] [%] | IC50 [7] [µM] | IC50 [8] [µM] | IC50 [9] [µM] | IC50 [10] [µM] | IC50 [11] [µM] | IC50 [12] [µM]
1 | N=C(Nc1ccc(-c2ccc(NC(=N)c3ccccn3)cc2)cc1)c1ccccn1 | 32 | 37 | 26 | 16 | 2 | 23 |  |  |  |  |  | 
2 | N=C(Nc1ccc(-c2ccc(NC(=N)c3ccncc3)cc2)cc1)c1ccncc1 | 36 | 7 | 15 | 3 | 12 | 48 | 50 | 124 | 13.4 | 42.5 | 34.1 | 11.9
3 | N=C(NCc1cccnc1)c1ccccn1 | 9 | 36 | 10 | 23 | 23 | 42 |  |  |  |  |  | 
4 | N=C(NCc1cccnc1)c1ccncc1 | 7 | 21 | 0 | 22 | 22 | 20 |  |  |  |  |  | 
5 | N=C(NCc1cccnc1)c1cnccn1 | 11 | 23 | 18 | 3 | 23 | 26 |  |  |  |  |  | 
6 | N=C(NCCN1CCNCC1)c1ccccn1 | 8 | 40 | 11 | 24 | 14 | 27 |  |  |  |  |  | 
7 | N=C(NCCN1CCNCC1)c1cnccn1 | 9 | 36 | 20 | 28 | 22 | 23 |  |  |  |  |  | 
8 | N=C(NCCCCNC(=N)c1ccccn1)c1ccccn1 | 38 | 27 | 14 | 5 | 29 | 26 |  |  |  |  |  | 
9 | N=C(NCCCCNC(=N)c1ccncc1)c1ccncc1 | 20 | 10 | 15 | 5 | 27 | 50 | 246 | 87.8 | 36.6 | 49.2 | 43 | 11.2
10 | N=C(NCCCCNC(=N)c1cnccn1)c1cnccn1 | 5 | 15 | 37 | 9 | 19 | 17 |  |  |  |  |  | 
11 | N=C(NCCCN1CCN(CCCNC(=N)c2ccccn2)CC1)c1ccccn1 | 39 | 31 | 38 | 31 | 39 | 34 | 203 | 25.1 | 22 | 39.7 | 22.5 | 20.8
12 | N=C(NCCCN1CCN(CCCNC(=N)c2ccncc2)CC1)c1ccncc1 | 31 | 13 | 31 | 9 | 2 | 6 |  |  |  |  |  | 
13 | N=C(NCCCN1CCN(CCCNC(=N)c2cnccn2)CC1)c1cnccn1 | 15 | 26 | 27 | 12 | 28 | 22 |  |  |  |  |  | 
14 | N=C(Nc1ccc(-c2ccc(NC(=N)c3cnccn3)cc2)cc1)c1cnccn1 | 43 | 43 | 31 | 45 | 14 | 37 | 100 | 11.9 | 14.1 | 17.1 | 62.4 | 20.3
15 | N=C(NCCN1CCOCC1)c1ccccn1 | 31 | 43 | 0 | 12 | 21 | 40 |  |  |  |  |  | 
16 | N=C(NCCN1CCOCC1)c1ccncc1 | 11 | 43 | 28 | 17 | 12 | 9 |  |  |  |  |  | 
17 | C[C@@H]1C[C@@H]([C@H](O)CC2CC(=O)NC(=O)C2)C(=O)[C@@H](C)C1 [CYCLOHEXIMIDE] | 9 | 34 |  | 16 | 11 | 18 | 128 | 54.1 | 60.1 | 40.6 | 65.1 | 57.1
18 | O=P1(N(CCCl)CCCl)NCCCO1 (centres undefined) [CYCLOPHOSPHAMIDE ANHYDROUS] | 11 | 12 |  | 4 | 9 | 18 | 125 | 74.3 | 67.9 | 64.1 | 70.1 | 55.3
19 | O=c1[nH]cc(F)c(=O)[nH]1 [FLUOROURACIL] | 13 | 22 |  | 19 | 15 | 32 | 110 | 45 | 56.8 | 39.5 | 51.8 | 29.9
20 | CC(C)Cc1ccc(C(C)C(=O)O)cc1 (centres undefined) [IBUPROFEN] |  |  | 39 |  |  |  |  |  |  |  |  | 
